Source: ChEMBL document CHEMBL1275306, “Synthesis and cytotoxicity evaluation of 1-[3-(9H-carbazol-4-yloxy)-2-hydroxypropyl]-3-aryl-1H-pyrazole-5-carboxylic acid derivatives” (Eur J Med Chem, 2010)
Active and inactive are the calls of the source.

Legend:
Format in all cases: functional, cell-based
[1] = system: SK-N-SH; assay: Cytotoxicity against human SK-N-SH cells after 48 hrs by SRB assay
How it was run: (§1)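 Cells grown in minimal essential medium with 10% FBS, penicillin and streptomycin, then exposed in triplicate to […] test agent or doxorubicin for 48 h at 37 °C under 5% CO2. Cells fixed with cold TCA, stained with 0.4% SRB in 1% acetic acid; bound dye dissolved in buffer, OD read at 565 nm. Viability expressed as % of untreated cells; IC50 by non-linear regression.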

[2] = system: SK-N-SH; assay: Cytotoxicity against human SK-N-SH cells at 0.1 to 5 uM by SRB assay; settings: TDE = time-dependent effect; how it was run: as §1
[3] = system: MCF7; assay: Cytotoxicity against human MCF7 cells after 48 hrs by SRB assay; how it was run: as §1
[4] = system: MCF7; assay: Cytotoxicity against human MCF7 cells at 0.1 to 5 uM by SRB assay; settings: TDE = time-dependent effect; how it was run: as §1
[5] = system: A549; assay: Cytotoxicity against human A549 cells at 0.1 to 5 uM by SRB assay; settings: TDE = time-dependent effect; how it was run: as §1
[6] = system: SK-N-SH; assay: Cytotoxicity against human SK-N-SH cells at 0.5 uM after 48 hrs by SRB assay
[7] = system: A549; assay: Cytotoxicity against human A549 cells after 48 hrs by SRB assay; how it was run: as §1
[8] = system: SK-N-SH; assay: Cytotoxicity against human SK-N-SH cells at 0.1 uM after 48 hrs by SRB assay; how it was run: as §1
[9] = system: SK-N-SH; assay: Cytotoxicity against human SK-N-SH cells at 5 uM after 48 hrs by SRB assay; how it was run: as §1

Measured: Activity

O=C(O)c1cc(-c2ccc([N+](=O)[O-])cc2)nn1CC(O)COc1cccc2[nH]c3ccccc3c12 (stereo not drawn)
active: [1] Dose-dependent effect | [2] tde | [3] Dose-dependent effect | [4] tde | [5] tde | [6] | [7] Dose-dependent effect

Cc1ccc(-c2cc(C(=O)O)n(CC(O)COc3cccc4[nH]c5ccccc5c34)n2)cc1 (stereo not drawn)
active: [1] Dose-dependent effect | [2] tde | [3] Dose-dependent effect | [4] tde | [5] tde | [6] | [7] Dose-dependent effect

Cc1cccc(-c2cc(C(=O)O)n(CC(O)COc3cccc4[nH]c5ccccc5c34)n2)c1 (stereo not drawn)
active: [1] Dose-dependent effect | [8] | [2] tde | [9] | [3] Dose-dependent effect | [4] tde | [5] tde | [6] | [7] Dose-dependent effect

O=C(O)c1cc(-c2cccc([N+](=O)[O-])c2)nn1CC(O)COc1cccc2[nH]c3ccccc3c12 (stereo not drawn)
active: [1] Dose-dependent effect | [2] tde | [3] Dose-dependent effect | [4] tde | [5] tde | [6] | [7] Dose-dependent effect

COc1ccc(-c2cc(C(=O)O)n(CC(O)COc3cccc4[nH]c5ccccc5c34)n2)cc1 (stereo not drawn)
active: [1] Dose-dependent effect | [2] tde | [9] | [3] Dose-dependent effect | [4] tde | [5] tde | [6] | [7] Dose-dependent effect

COc1cccc2c1C(=O)c1c(O)c3c(c(O)c1C2=O)C[C@@](O)(C(=O)CO)C[C@@H]3O[C@H]1C[C@H](N)[C@H](O)[C@H](C)O1
active: [1] Dose-dependent effect | [2] tde | [3] Dose-dependent effect | [4] tde | [5] tde | [7] Dose-dependent effect

COc1cccc(-c2cc(C(=O)O)n(CC(O)COc3cccc4[nH]c5ccccc5c34)n2)c1 (stereo not drawn)
active: [1] Dose-dependent effect | [2] tde | [3] Dose-dependent effect | [4] tde | [5] tde | [6] | [7] Dose-dependent effect

O=C(O)c1cc(-c2ccccc2[N+](=O)[O-])nn1CC(O)COc1cccc2[nH]c3ccccc3c12 (stereo not drawn)
active: [1] Dose-dependent effect | [2] tde | [3] Dose-dependent effect | [4] tde | [5] tde | [6] | [7] Dose-dependent effect
